According to ChEMBL document CHEMBL1157575, “Antitumor agents. 272. Structure-activity relationships and in vivo selective anti-breast cancer activity of novel neo-tanshinlactone analogues” (J Med Chem, 2010):
Values after ≈ are worked out from the molar mass of the structure shown.

Legend:
MCF7 = assay: Growth inhibition of human MCF7 cells after 72 hrs by SRB assay; format: functional; conditions: MCF7, 72 h, read-out: ED50 (the source's name)
In short: (§1)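 SRB assay. Cells were grown in RPMI-1640 with 10% FBS at 37 °C and 5% CO2, then seeded in 96-well plates. Compound was added from DMSO stock, followed by 72 h incubation. Cells were fixed with 10% TCA, stained with 0.4% SRB, solubilized in 10 mM Tris base, and read at 515 nm. ED50 is the concentration giving 50% reduction of net protein increase versus control; mean of at least three independent determinations.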

SK-BR-3 = assay: Growth inhibition of human SK-BR-3 cells after 72 hrs by SRB assay; format: functional; conditions: SK-BR-3, 72 h, read-out: ED50 (the source's name); in short: as §1
ZR-75-1 [1] = assay: Growth inhibition of human ZR-75-1 cells after 72 hrs by SRB assay; format: functional; conditions: ZR-75-1, 72 h, read-out: ED50 (the source's name); in short: as §1
KB = assay: Cytotoxicity against human KB cells after 72 hrs by SRB assay; format: functional; conditions: read-out: ED50 (the source's name); in short: as §1
[2] = Cytotoxicity against human KBVIN cells after 72 hrs by SRB assay; format: functional; conditions: read-out: ED50 (the source's name); in short: as §1
DU-145 = assay: Cytotoxicity against human DU145 cells after 72 hrs by SRB assay; format: functional; conditions: DU-145, 72 h, read-out: ED50 (the source's name)
A549 = assay: Cytotoxicity against human A549 cells after 72 hrs by SRB assay; format: functional; conditions: A549, 72 h, read-out: ED50 (the source's name)
MDA-MB-231 = assay: Growth inhibition of human MDA-MB-231 cells after 72 hrs by SRB assay; format: functional; conditions: MDA-MB-231, 72 h, read-out: ED50 (the source's name); in short: as §1
[3] = Cytotoxicity against human 184A1 cells after 72 hrs by MTT assay; format: cell-based; conditions: read-out: ED50
In short: (§2)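 MTT assay. Cells were seeded at 5000/well in recommended growth medium and incubated overnight. Compound was added in DMSO, followed by 72 h at 37 °C in 5% CO2. MTT reagent was added for 2 h and formazan was read at OD 570 nm. Values were interpolated ED50; data are from replicates in a single experiment.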

[4] = biological target: Tyrosine-protein kinase ABL1 (Mus musculus) (UniProt P00520); assay: Inhibition of mouse recombinant ABL expressed in Escherichia coli at 10 uM
Tyrosine-protein kinase ABL1 (Mus musculus), sequence (P00520 whole entry): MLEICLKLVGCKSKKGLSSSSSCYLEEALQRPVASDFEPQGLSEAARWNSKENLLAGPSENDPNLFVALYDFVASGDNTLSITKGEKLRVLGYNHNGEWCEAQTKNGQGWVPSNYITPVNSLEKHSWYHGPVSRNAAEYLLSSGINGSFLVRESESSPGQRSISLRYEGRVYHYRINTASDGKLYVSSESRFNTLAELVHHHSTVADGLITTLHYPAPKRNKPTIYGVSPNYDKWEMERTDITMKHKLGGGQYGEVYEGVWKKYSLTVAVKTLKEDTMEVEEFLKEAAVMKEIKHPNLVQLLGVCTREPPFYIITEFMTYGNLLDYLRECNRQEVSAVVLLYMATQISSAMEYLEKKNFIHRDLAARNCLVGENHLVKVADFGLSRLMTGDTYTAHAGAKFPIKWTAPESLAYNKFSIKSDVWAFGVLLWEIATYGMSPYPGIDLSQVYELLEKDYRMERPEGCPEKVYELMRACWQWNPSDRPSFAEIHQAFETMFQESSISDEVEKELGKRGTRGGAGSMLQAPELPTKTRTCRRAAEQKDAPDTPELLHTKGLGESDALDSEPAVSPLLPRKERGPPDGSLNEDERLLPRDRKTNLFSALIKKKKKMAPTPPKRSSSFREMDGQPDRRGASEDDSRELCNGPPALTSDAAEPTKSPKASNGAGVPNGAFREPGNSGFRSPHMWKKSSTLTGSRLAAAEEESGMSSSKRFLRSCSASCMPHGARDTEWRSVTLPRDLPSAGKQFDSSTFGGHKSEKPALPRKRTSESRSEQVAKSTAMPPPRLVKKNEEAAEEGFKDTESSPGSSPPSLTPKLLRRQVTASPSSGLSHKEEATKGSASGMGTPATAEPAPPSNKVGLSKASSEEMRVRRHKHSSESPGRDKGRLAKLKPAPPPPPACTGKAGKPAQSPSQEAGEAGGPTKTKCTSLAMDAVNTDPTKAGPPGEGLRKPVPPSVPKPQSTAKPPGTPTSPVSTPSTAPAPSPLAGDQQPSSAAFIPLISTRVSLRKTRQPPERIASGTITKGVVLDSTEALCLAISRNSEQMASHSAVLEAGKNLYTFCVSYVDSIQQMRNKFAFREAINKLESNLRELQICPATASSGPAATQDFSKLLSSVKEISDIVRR

ZR-75-1 [5] = assay: Antitumor activity against human ZR-75-1 cells xenografted in athymic nude mouse SCID assessed as tumor growth delay at 10 mg/kg, ip administered in QOD schedule; format: functional; conditions: route intraperitoneal
In short: (§3)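 Female SCID mice, 5 weeks old, 20-24 g, implanted s.c. in the right flank with 1 × 10^7 ZR-75-1 cells in PBS. Tumors were caliper-measured, with volume = w² × l/2. Dosing was i.p. in vehicle (4% benzyl alcohol/6% cremophor/90% D5W); vehicle controls were given qod to end. TTE is the mean time to endpoint. %TGD = (T−C)/C × 100. Logrank test, P ≤ 0.05.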

ZR-75-1 [6] = assay: Antitumor activity against human ZR-75-1 cells xenografted in athymic nude mouse SCID assessed as mean time to end point at 10 mg/kg, ip administered in QOD schedule; format: functional; conditions: route intraperitoneal; in short: as §3
[7] = Cytotoxicity against human MCF10A cells after 72 hrs by MTT assay; format: cell-based, MCF-10A; conditions: read-out: ED50; in short: as §2
[8] = biological target: RAC-alpha serine/threonine-protein kinase (Homo sapiens) (UniProt P31749); assay: Inhibition of human recombinant AKT1 expressed in Sf21 cells at 10 uM
RAC-alpha serine/threonine-protein kinase (Homo sapiens), sequence (P31749 whole entry): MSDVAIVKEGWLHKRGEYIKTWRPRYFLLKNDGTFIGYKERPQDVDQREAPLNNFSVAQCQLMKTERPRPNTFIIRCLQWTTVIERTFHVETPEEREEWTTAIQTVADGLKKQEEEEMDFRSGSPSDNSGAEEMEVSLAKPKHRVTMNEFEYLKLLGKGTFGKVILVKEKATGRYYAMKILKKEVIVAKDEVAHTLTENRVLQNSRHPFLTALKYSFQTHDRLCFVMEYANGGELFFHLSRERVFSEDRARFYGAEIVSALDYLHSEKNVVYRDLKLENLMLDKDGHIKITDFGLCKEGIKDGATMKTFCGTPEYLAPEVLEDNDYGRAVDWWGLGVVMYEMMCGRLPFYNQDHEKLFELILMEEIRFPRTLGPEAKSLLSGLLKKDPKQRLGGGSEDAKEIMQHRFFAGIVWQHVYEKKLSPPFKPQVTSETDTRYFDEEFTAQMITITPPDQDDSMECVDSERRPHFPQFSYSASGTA

[9] = biological target: Casein kinase II subunit alpha (Homo sapiens) (UniProt P68400); assay: Inhibition of human recombinant CK2alpha1 expressed in Sf9 cells at 10 uM
Casein kinase II subunit alpha (Homo sapiens), sequence (P68400 whole entry, looked up): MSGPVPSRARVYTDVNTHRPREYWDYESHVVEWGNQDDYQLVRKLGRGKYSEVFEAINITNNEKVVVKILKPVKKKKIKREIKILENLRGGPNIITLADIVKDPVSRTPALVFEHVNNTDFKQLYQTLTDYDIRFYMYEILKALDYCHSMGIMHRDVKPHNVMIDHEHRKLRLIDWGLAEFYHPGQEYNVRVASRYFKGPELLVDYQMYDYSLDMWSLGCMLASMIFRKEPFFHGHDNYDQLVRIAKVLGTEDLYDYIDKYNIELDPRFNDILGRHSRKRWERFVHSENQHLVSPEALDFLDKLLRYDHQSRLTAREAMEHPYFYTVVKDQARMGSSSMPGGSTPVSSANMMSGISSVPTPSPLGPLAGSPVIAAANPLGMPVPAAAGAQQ

ZR-75-1 [10] = assay: Selectivity for ED50 for human ZR-75-1 to ED50 for human SK-BR-3; format: functional
In short: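 SRB growth assay: ZR-75-1 and SK-BR-3 cells in RPMI-1640 with 10% FBS at 37 °C under 5% CO2, seeded in 96-well plates, compound added from DMSO stock, 72 h exposure, TCA fixation, SRB staining, absorbance at 515 nm. ED50 is 50% reduction of net protein increase, averaged from ≥3 independent runs; ratio of ZR-75-1 to SK-BR-3 ED50.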

ZR-75-1 [11] = assay: Antitumor activity against human ZR-75-1 cells xenografted in athymic nude mouse SCID assessed as tumor growth delay at 20 mg/kg, ip administered in Q4D X 5 schedule; format: functional; conditions: route intraperitoneal; in short: as §3
ZR-75-1 [12] = assay: Antitumor activity against human ZR-75-1 cells xenografted in athymic nude mouse SCID assessed as mean time to end point at 20 mg/kg, ip administered in Q4D X 5 schedule; format: functional; conditions: route intraperitoneal; in short: as §3

| SMILES | EC50 (MCF7) [µg/mL] | EC50 (SK-BR-3) [µg/mL] | EC50 (ZR-75-1 [1]) [µg/mL] | EC50 (KB) [µg/mL] | EC50 (MDA-MB-231) [µg/mL] | also measured |
| --- | --- | --- | --- | --- | --- | --- |
| Cc1coc2c1c(=O)sc1c3ccccc3ccc21 | > 20 | 12 (≈ 45.1 µM) | – | – | – | – |
| CCc1coc2c1c(=O)oc1c3ccccc3ccc21 | 2.5 (≈ 9.46 µM) | 1.8 (≈ 6.81 µM) | 2.3 (≈ 8.7 µM) | 7.5 (≈ 28.4 µM) | > 10 | EC50 [2]: 6.6 µg/mL (≈ 25 µM); EC50 (DU-145): 8.7 µg/mL (≈ 32.9 µM); EC50 (A549): 8.2 µg/mL (≈ 31 µM) |
| CCc1cccc2c1ccc1c3occ(C)c3c(=O)oc21 | 0.2 (≈ 0.719 µM) | 0.1 (≈ 0.359 µM) | 0.1 (≈ 0.359 µM) | 13 (≈ 46.7 µM) | 8.8 (≈ 31.6 µM) | CC50 at 72 h [3]: 4.4 µg/mL (≈ 15.8 µM); inhibition [4]: 93%; EC50 (DU-145): 16 µg/mL (≈ 57.5 µM); Activity (ZR-75-1 [5]): 95%; Activity (ZR-75-1 [6]): 29.5 days; CC50 at 72 h [7]: 2.7 µg/mL (≈ 9.7 µM); inhibition [8]: 93%; inhibition [9]: 99%; EC50 (A549): 11 µg/mL (≈ 39.5 µM) |
| Cc1coc2c1c(=O)oc1c3cccc(F)c3ccc21 | 4.5 (≈ 16.8 µM) | 1.1 (≈ 4.1 µM) | 0.8 (≈ 2.98 µM) | 13 (≈ 48.5 µM) | > 10 | EC50 [2]: 15 µg/mL (≈ 55.9 µM); EC50 (DU-145): 18 µg/mL (≈ 67.1 µM); EC50 (A549): 14 µg/mL (≈ 52.2 µM) |
| Cc1coc2c1c(=O)oc1c3cccc(O)c3ccc21 | 15 (≈ 56.3 µM) | 5 (≈ 18.8 µM) | – | – | – | – |
| CCc1coc2c1c(=O)oc1c3cccc(C)c3ccc21 | 7.5 (≈ 26.9 µM) | 11 (≈ 39.5 µM) | – | – | – | – |
| CC(=O)Oc1cccc2c1ccc1c3occ(C)c3c(=O)oc21 | 6 (≈ 19.5 µM) | 5.7 (≈ 18.5 µM) | – | – | – | – |
| CCOc1cccc2c1ccc1c3occ(C)c3c(=O)oc21 | > 20 | 2.5 (≈ 8.49 µM) | 1.9 (≈ 6.46 µM) | 3.7 (≈ 12.6 µM) | 9.8 (≈ 33.3 µM) | EC50 [2]: 5.3 µg/mL (≈ 18 µM); EC50 (DU-145): 4.7 µg/mL (≈ 16 µM); EC50 (A549): 3.5 µg/mL (≈ 11.9 µM) |
| COc1cccc2c1ccc1c3occ(C)c3c(=O)oc21 | 2.3 (≈ 8.21 µM) | 0.2 (≈ 0.714 µM) | 0.1 (≈ 0.357 µM) | 13 (≈ 46.4 µM) | 6.4 (≈ 22.8 µM) | EC50 [2]: 12 µg/mL (≈ 42.8 µM); EC50 (DU-145): 14 µg/mL (≈ 50 µM) |
| CCc1cccc2c1ccc1c3oc(C)c(C)c3c(=O)oc21 | 8 (≈ 27.4 µM) | 9.8 (≈ 33.5 µM) | – | – | – | – |
| Cc1cccc2c1ccc1c3occ(C)c3c(=O)oc21 | 0.6 (≈ 2.27 µM) | 0.2 (≈ 0.757 µM) | 0.3 (≈ 1.14 µM) | – | 10 (≈ 37.8 µM) | – |
| CCCn1c(=O)c2c3occ(C)c3c(=O)oc2c2ccccc21 | > 20 | 15 (≈ 48.5 µM) | – | – | – | – |
| CC1COc2c1c(=O)oc1c2ccc2ccccc21 (centres undefined) | – | 14 (≈ 55.5 µM) | – | – | – | – |
| Cc1oc2c(c1C)c(=O)oc1c3ccccc3ccc21 | > 20 | 6.9 (≈ 26.1 µM) | – | – | – | – |
| Cc1coc2c1c(=O)oc1c3cccc(C(C)C)c3ccc21 | 1.4 (≈ 4.79 µM) | 2 (≈ 6.84 µM) | 0.2 (≈ 0.684 µM) | 11 (≈ 37.6 µM) | > 10 | EC50 [2]: 7.3 µg/mL (≈ 25 µM); Ratio ED50 (ZR-75-1 [10]): 10 |
| CCc1cccc2c1ccc1c3occ(CC)c3c(=O)oc21 | 1.3 (≈ 4.45 µM) | 1.5 (≈ 5.13 µM) | 0.6 (≈ 2.05 µM) | 12 (≈ 41 µM) | > 10 | EC50 [2]: 15 µg/mL (≈ 51.3 µM); EC50 (DU-145): 16 µg/mL (≈ 54.7 µM); EC50 (A549): 18 µg/mL (≈ 61.6 µM) |

| SMILES | EC50 (MCF7) [µg/mL] | EC50 (SK-BR-3) [µg/mL] | EC50 (ZR-75-1 [1]) [µg/mL] | EC50 (KB) [µg/mL] | EC50 (MDA-MB-231) [µg/mL] | also measured |
| --- | --- | --- | --- | --- | --- | --- |
| CCc1cccc2c1ccc1c3occ(C)c3c(=S)oc21 | > 20 | 16 (≈ 54.4 µM) | – | – | – | – |
| Cc1coc2c1c(=O)[nH]c1c3ccccc3ccc12 | – | 4.4 (≈ 17.7 µM) | – | – | – | – |
| Cc1coc2c1c(=O)oc1c3ccccc3ccc21 | 4 (≈ 16 µM) | 1 (≈ 4 µM) | 4 (≈ 16 µM) | – | – | – |
| CCCc1cccc2c1ccc1c3occ(C)c3c(=O)oc21 | 1.2 (≈ 4.1 µM) | 0.1 (≈ 0.342 µM) | 0.3 (≈ 1.03 µM) | 12 (≈ 41 µM) | > 10 | EC50 [2]: 11 µg/mL (≈ 37.6 µM); EC50 (DU-145): 15 µg/mL (≈ 51.3 µM); Ratio ED50 (ZR-75-1 [10]): 3 |
| CCc1cccc2c1ccc1c3occ(-c4ccc(OC)cc4)c3c(=O)oc21 | > 20 | > 20 | – | – | – | – |
| Cc1coc2c1c(=O)oc1c3ccccc3n(C)c(=O)c21 | 11 (≈ 39.1 µM) | 12 (≈ 42.7 µM) | – | – | – | – |
| Cc1ccc2c(=O)oc3c4ccccc4ccc3c2c1 | – | > 20 | – | – | – | – |
| Cc1coc2c1c(=O)oc1c3cccc(C(C)Br)c3ccc21 (centres undefined) | – | 0.1 (≈ 0.28 µM) | 0.1 (≈ 0.28 µM) | 13 (≈ 36.4 µM) | 14 (≈ 39.2 µM) | EC50 [2]: > 20 µg/mL; EC50 (DU-145): 18 µg/mL (≈ 50.4 µM); EC50 (A549): > 20 µg/mL |
| CCc1cccc2c1ccc1c3c(c(=O)oc12)C(C)CO3 (centres undefined) | – | 5.1 (≈ 18.2 µM) | – | – | – | – |
| Cc1cc2c(=O)oc3c4ccccc4ccc3c2o1 | > 20 | 12 (≈ 48 µM) | – | – | – | – |
| CC(=O)O[C@H]1C(=O)[C@@]2(C)[C@H]([C@H](OC(=O)c3ccccc3)[C@]3(O)C[C@H](OC(=O)[C@H](O)[C@@H](NC(=O)c4ccccc4)c4ccccc4)C(C)=C1C3(C)C)[C@]1(OC(C)=O)CO[C@@H]1C[C@@H]2O [PACLITAXEL] | – | – | – | – | – | Activity (ZR-75-1 [11]): 132%; Activity (ZR-75-1 [12]): 35 days |
| CCc1cccc2c1ccc1c3occ(C)c3/c(=N/O)oc21 | > 20 | 19 (≈ 64.8 µM) | – | – | – | – |
| Cc1coc2c1c(=S)oc1c3ccccc3ccc21 | > 20 | > 20 | – | – | – | – |
| Cc1coc2c1c(=O)oc1c3cccc(OCCN(C)C)c3ccc21 | 5 (≈ 14.8 µM) | 5.8 (≈ 17.2 µM) | – | – | – | – |
| CCc1cccc2c1ccc1c3oc(C)cc3c(=O)oc21 | > 20 | 2.1 (≈ 7.55 µM) | 2.2 (≈ 7.9 µM) | 14 (≈ 50.3 µM) | 9.6 (≈ 34.5 µM) | EC50 [2]: 13 µg/mL (≈ 46.7 µM); EC50 (A549): 12 µg/mL (≈ 43.1 µM) |
| COc1ccc(-c2coc3c2c(=O)oc2c4ccccc4ccc32)cc1 | – | 5.8 (≈ 16.9 µM) | – | – | – | – |
